From publication PMC12416921 (RSC Medicinal Chemistry, 2025)
Where two headings read alike, the source gives them in different places.

Tested on: A549 human cancer cell line
Test: A549 differential cytotoxicity
Type: cell-based
Settings: for HCR (hypoxia cytotoxicity ratio): A549, oxic vs anoxic IC50, 4 h incubation then 48 h oxic exposure; for IC50: Homo sapiens
How it was run: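 A549 cells plated at 6000/well in MEM-alpha with 10% FBS and 0.02 mM 2′-deoxycytidine, attached 2 h. Anoxic arm in a Coy chamber with preconditioned medium and degassed plates; normoxic arm at 95% air/5% CO2. Final 50 μg mL−1 to 5 pg mL−1, duplicate wells. 4 h exposure, then 48 h aerobic without media change.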

[1] = A549, read-out: IC50 [anoxic] (μM) ± SEM
[2] = A549, read-out: IC50 [oxic] (μM) ± SEM

Row | Structure (SMILES) | HCR (hypoxia cytotoxicity ratio) | IC50 [1] [µM] | IC50 [2] [µM]
1 | COc1ccc2c(C(=O)c3cc(OC)c(OC)c(OC)c3)c(-c3ccc(OC)c(OC(C)(C)c4ccc([N+](=O)[O-])s4)c3)[nH]c2c1 [KGP354 (25), (6-Methoxy-2-(4-methoxy-3-((2-(5-nitrothiophen-2-yl)propan-2-yl)oxy)phenyl)-1H-indol-3-yl)(3,4,5-trimethoxyphenyl)methanone] | 79 | 0.07 ± 0.02 | 5.53 ± 2.22
2 | COc1cc(C2=CCCc3c2ccc(OC)c3OCc2ccc([N+](=O)[O-])s2)cc(OC)c1OC [KGP24 (12), 2-(((2-Methoxy-5-(3,4,5-trimethoxyphenyl)-7,8-dihydronaphthalen-1-yl)oxy)methyl)-5-nitrothiophene] | 1.0 | 0.48 ± 0.04 | 0.46 ± 0.05
3 | COc1cc(C2=CCCCc3c2ccc(OC)c3OC(C)c2cnc([N+](=O)[O-])n2C)cc(OC)c1OC (stereo not drawn) [KGP292 (22), 5-(1-((3-Methoxy-9-(3,4,5-trimethoxyphenyl)-6,7-dihydro-5H-benzo[7]annulen-4-yl)oxy)ethyl)-1-methyl-2-nitro-1H-imidazole] | 4.8 | 0.14 ± 0.04 | 0.67 ± 0.13
4 | COc1cc(C2=CCCc3c2ccc(OC)c3OC(C)(C)c2ccc([N+](=O)[O-])s2)cc(OC)c1OC [KGP66 (14), 2-(2-((2-Methoxy-5-(3,4,5-trimethoxyphenyl)-7,8-dihydronaphthalen-1-yl)oxy)propan-2-yl)-5-nitrothiophene] | 2.6 | 0.05 ± 0.01 | 0.13 ± 0.06
5 | Nc1n[n+]([O-])c2ccccc2[n+]1[O-] [TPZ (1), tirapazamine, reference compound] | 8.9 | 7.1 | 63.5
6 | COc1cc(C2=CCCCc3c2ccc(OC)c3OCc2ccc([N+](=O)[O-])s2)cc(OC)c1OC [KGP305 (19), 2-(((3-Methoxy-9-(3,4,5-trimethoxyphenyl)-6,7-dihydro-5H-benzo[7]annulen-4-yl)oxy)methyl)-5-nitrothiophene] | 0.2 | 0.22 ± 0.09 | 0.05 ± 0.005
7 | COc1ccc2c(C(=O)c3cc(OC)c(OC)c(OC)c3)c(-c3ccc(OC)c(OC(C)c4ccc([N+](=O)[O-])s4)c3)[nH]c2c1 (stereo not drawn) [KGP343 (24), (6-Methoxy-2-(4-methoxy-3-(1-(5-nitrothiophen-2-yl)ethoxy)phenyl)-1H-indol-3-yl)(3,4,5-trimethoxyphenyl)methanone] | 33.8 | 0.12 ± 0.06 | 4.06 ± 1.89
8 | COc1cc(C2=CCCCc3c2ccc(OC)c3OCc2cnc([N+](=O)[O-])n2C)cc(OC)c1OC [KGP293 (21), 5-(((3-Methoxy-9-(3,4,5-trimethoxyphenyl)-6,7-dihydro-5H-benzo[7]annulen-4-yl)oxy)methyl)-1-methyl-2-nitro-1H-imidazole] | 9.0 | 0.04 ± 0.005 | 0.36 ± 0.02
9 | COc1cc(C2=CCCc3c2ccc(OC)c3OCc2cnc([N+](=O)[O-])n2C)cc(OC)c1OC [KGP105 (15), 5-(((2-Methoxy-5-(3,4,5-trimethoxyphenyl)-7,8-dihydronaphthalen-1-yl)oxy)methyl)-1-methyl-2-nitro-1H-imidazole] | 6.2 | 0.04 ± 0.003 | 0.25 ± 0.02
10 | COc1cc(C2=CCCCc3c2ccc(OC)c3OC(C)c2ccc([N+](=O)[O-])s2)cc(OC)c1OC (stereo not drawn) [KGP304 (20), 2-(1-((3-Methoxy-9-(3,4,5-trimethoxyphenyl)-6,7-dihydro-5H-benzo[7]annulen-4-yl)oxy)ethyl)-5-nitrothiophene] | 6.0 | 0.38 ± 0.12 | 2.27 ± 1.01
11 | COc1ccc2c(C(=O)c3cc(OC)c(OC)c(OC)c3)c(-c3ccc(OC)c(OCc4ccc([N+](=O)[O-])s4)c3)[nH]c2c1 [KGP311 (23), (6-Methoxy-2-(4-methoxy-3-((5-nitrothiophen-2-yl)methoxy)phenyl)-1H-indol-3-yl)(3,4,5-trimethoxyphenyl)methanone] | 79.7 | 0.07 ± 0.04 | 5.58 ± 3.59
12 | COc1cc(C2=CCCc3c2ccc(OC)c3OC(C)c2cnc([N+](=O)[O-])n2C)cc(OC)c1OC (stereo not drawn) [KGP291 (16), 5-(1-((2-Methoxy-5-(3,4,5-trimethoxyphenyl)-7,8-dihydronaphthalen-1-yl)oxy)ethyl)-1-methyl-2-nitro-1H-imidazole] | 7.6 | 0.05 ± 0.004 | 0.38 ± 0.03
13 | COc1cc(C2=CCCc3c2ccc(OC)c3OC(C)c2ccc([N+](=O)[O-])s2)cc(OC)c1OC (stereo not drawn) [KGP25 (13), 2-(1-((2-Methoxy-5-(3,4,5-trimethoxyphenyl)-7,8-dihydronaphthalen-1-yl)oxy)ethyl)-5-nitrothiophene] | 11.0 | 0.25 ± 0.08 | 2.74 ± 1.13
